Three compounds from ChEMBL document CHEMBL1146561, “New sesterterpene sulfates from the sponge Darwinella australensis” (J Nat Prod, 2003) can be followed below.

Assay [1] concerns Bacillus subtilis. Briefly: Antimicrobial activity against Bacillus subtilis at 25 ug by paper-disk method. The class given is functional. The following applies: read-out: IZ. A digest of the protocol:
(§1)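 Paper-disk diffusion assay with 25 μg of sample applied. Activity was read as the diameter of the inhibition zone in mm.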

The subject of assay [2] is K562. The experiment in a line: Cytotoxicity against human K562 cells by MTT assay. The class given is functional. The settings on record: read-out: LC50 (the source's name). A digest of the protocol:
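Human leukemia K562 line; viability by MTT method; activity expressed as LC50 in μg/mL.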
For orientation: Formazan colour is commonly taken as a measure of viable cells.

Assay [3] relates to Staphylococcus aureus. Briefly: Antimicrobial activity against Staphylococcus aureus at 25 ug by paper-disk method. The class given is functional. The settings on record: read-out: IZ. In short, it runs like this: as §1
Assay [4] concerns Candida albicans. The experiment in a line: Antimicrobial activity against Candida albicans at 25 ug by paper-disk method. The class given is functional. The following applies: read-out: IZ. In short, it runs like this:
as §1

The test system of assay [5] is Escherichia coli. Briefly: Antimicrobial activity against Escherichia coli at 25 ug by paper-disk method. The class given is functional. The following applies: read-out: IZ. In short, it runs like this:
as §1

The test system of assay [6] is Streptococcus sp. Briefly: Antimicrobial activity against Streptococcus sp. at 25 ug by paper-disk method. The settings on record: read-out: IZ. The class given is functional. A digest of the protocol:
as §1

A short description of assay [7]: Inhibition of cell division in sea urchin fertilized egg. The class given is functional, Strongylocentrotus intermedius. A digest of the protocol: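 Fertilized eggs of the sea urchin Strongylocentrotus intermedius were scored for inhibition of cell division. IC50 is expressed in μg/mL.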

Where only a bound is given, the exact number is not on record here.

For `C[C@H]1CC[C@H]2C(=CC(=O)CC2(C)C)[C@@]1(C)CCC(CCCc1ccoc1)COS(=O)(=O)[O-].[Na+]` (stereo not given in full) [HALISULPHATE 8], the zone of inhibition at 25 µg/disc in assay [1], in assay [3], in assay [4], in assay [5] and in assay [6] was under 3 mm in each case. Moreover, in assay [2], the CC50 is over 100 µg/mL.

As usually defined, the IC50 is the concentration at which inhibition is half-maximal. High values mean weaker potency, low ones greater potency. For `C[C@H]1CC[C@H]2C(=CCCC2(C)C)[C@@]1(C)CCC(CCCC1=CC(=O)OC1)COS(=O)(=O)[O-].[Na+]` (stereo not given in full) [HALISULPHATE 9], the zone of inhibition at 25 µg/disc in assay [1], in assay [3], in assay [4], in assay [5] and in assay [6] was under 3 mm throughout. In addition, the CC50 in assay [2] is over 100 µg/mL. In assay [7], this compound gave an IC50 of 50 µg/mL.

Consider `COC1C=C(CCCC(CC[C@]2(C)C3=CCCC(C)(C)[C@H]3CC[C@@H]2C)COS(=O)(=O)[O-])C(=O)O1.[Na+]` (stereo not given in full) [HALISULPHATE 10], for which the zone of inhibition at 25 µg/disc in assay [1], in assay [3], in assay [4], in assay [5] and in assay [6] was under 3 mm each time. Also, in assay [2], the CC50 is over 100 µg/mL. In assay [7], this compound displayed an IC50 of 35 µg/mL.
